# Calls of active or inactive are those of the source. The rule behind the calls is not given here.
# How the values were obtained:
# Staphylococcus aureus [1] = assay: Antimicrobial activity against Staphylococcus aureus after 18 hrs by zone-of-inhibition assay; format: functional, organism-based
# Mus musculus [2] = assay: Toxicity in human LU1 cell xenografted mouse at 50 mg/kg; format: organism-based; set-up: dose 50 mg/kg; conditions: in vivo
# [3] = tested on: Mycolicibacterium smegmatis; assay: Antimicrobial activity against Mycobacterium smegmatis assessed as 99.9 % growth inhibition after 18 hrs by zone-of-inhibition assay; format: functional
# Candida albicans [4] = assay: Antimicrobial activity against Candida albicans assessed as 99.9 % growth inhibition after 18 hrs by zone-of-inhibition assay; format: functional
# Staphylococcus aureus [5] = assay: Antimicrobial activity against Staphylococcus aureus assessed as 99.9 % growth inhibition after 18 hrs by zone-of-inhibition assay; format: functional
# Saccharomyces cerevisiae [6] = assay: Antifungal activity against Saccharomyces cerevisiae after 18 hrs by zone-of-inhibition assay; format: functional, organism-based
# LNCaP [7] = assay: Antitumor activity against human LNCAP cell xenografted mouse by hollow fiber assay; format: functional, cell-based
# In short: (§1)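 Hollow fiber assay in mice with KB, LNCaP or Lu1 cells in fibers implanted at intraperitoneal and subcutaneous sites. Mice were treated by injection at doses from 1.25 to 10 mg/kg or up to 50 mg/kg. Tumor cell growth inhibition in the fibers was assessed at each site.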
# Lu1 [8] = assay: Antitumor activity against human Lu1 cell xenografted mouse by hollow fiber assay; format: functional, cell-based; in short: as §1
# Mus musculus [9] = assay: Toxicity in human KB cell xenografted mouse at 50 mg/kg; format: organism-based; set-up: dose 50 mg/kg; conditions: in vivo
# Saccharomyces cerevisiae [10] = assay: Antifungal activity against Saccharomyces cerevisiae assessed as 99.9 % growth inhibition after 18 hrs by zone-of-inhibition assay; format: functional
# Candida albicans [11] = assay: Antifungal activity against Candida albicans after 18 hrs by zone-of-inhibition assay; format: functional, organism-based; conditions: Candida albicans, 18 h
# KB [12] = assay: Antitumor activity against human KB cell xenografted mouse by hollow fiber assay; format: functional, cell-based; in short: as §1
# Micrococcus luteus [13] = assay: Antimicrobial activity against Micrococcus luteus after 18 hrs by zone-of-inhibition assay; format: functional, organism-based
# [14] = Cytotoxicity against human HUVEC; format: cell-based; conditions: HUVEC cells, read-out: ED50 (the source's name)
# KB [15] = assay: Cytotoxicity against human KB cells; format: functional, cell-based; conditions: read-out: ED50 (the source's name)
# Lu1 [16] = assay: Cytotoxicity against human Lu1 cells; format: functional; conditions: read-out: ED50 (the source's name)
# LNCaP [17] = assay: Cytotoxicity against human LNCAP cells; format: functional; conditions: read-out: ED50 (the source's name)
# [18] = tested on: Mycolicibacterium smegmatis; assay: Antimicrobial activity against Mycobacterium smegmatis after 18 hrs by zone-of-inhibition assay; format: functional, organism-based
# Cryptococcus neoformans [19] = assay: Antifungal activity against Cryptococcus neoformans assessed as 99.9 % growth inhibition after 18 hrs by zone-of-inhibition assay; format: functional
# Aspergillus niger [20] = assay: Antifungal activity against Aspergillus niger assessed as 99.9 % growth inhibition after 18 hrs by zone-of-inhibition assay; format: functional
# Aspergillus niger [21] = assay: Antifungal activity against Aspergillus niger after 18 hrs by zone-of-inhibition assay; format: functional, organism-based
# Mus musculus [22] = assay: Toxicity in human LNCaP cell xenografted mouse at 50 mg/kg; format: organism-based; set-up: dose 50 mg/kg; conditions: in vivo
# Cryptococcus neoformans [23] = assay: Antifungal activity against Cryptococcus neoformans after 18 hrs by zone-of-inhibition assay; format: functional, organism-based; conditions: Cryptococcus neoformans, 18 h
# Micrococcus luteus [24] = assay: Antimicrobial activity against Micrococcus luteus assessed as 99.9 % growth inhibition after 18 hrs by zone-of-inhibition assay; format: functional
# Mycobacterium avium = assay: Antimicrobial activity against Mycobacterium avium after 18 hrs by zone-of-inhibition assay; format: functional, organism-based
structure (smiles),measurement,setting,value
CC1=CC(=O)c2c(O)ccc(-c3ccc(O)c4c3C(=O)C(C)=CC4=O)c2C1=O [MARITINONE],IC50,Staphylococcus aureus [1],9 µg/mL
same,Activity,Mus musculus [2],Toxic
same,Activity,[3],80 µg/mL
same,Activity,Candida albicans [4],40 µg/mL
same,Activity,Staphylococcus aureus [5],300 µg/mL
same,IC50,Saccharomyces cerevisiae [6],9 µg/mL
same,Activity,LNCaP [7],inactive
same,Activity,Lu1 [8],inactive
same,Activity,Mus musculus [9],Toxic
same,Activity,Saccharomyces cerevisiae [10],80 µg/mL
same,IC50,Candida albicans [11],40 µg/mL
same,Activity,KB [12],inactive
same,IC50,Micrococcus luteus [13],200 µg/mL
same,CC50,[14],2.2 µg/mL
same,EC50,KB [15],0.3 µg/mL
same,EC50,Lu1 [16],1.4 µg/mL
same,EC50,LNCaP [17],2.2 µg/mL
same,IC50,[18],20 µg/mL
same,Activity,Cryptococcus neoformans [19],200 µg/mL
same,Activity,Aspergillus niger [20],>1000 µg/mL
same,IC50,Aspergillus niger [21],40 µg/mL
same,Activity,Mus musculus [22],Toxic
same,IC50,Cryptococcus neoformans [23],20 µg/mL
same,Activity,Micrococcus luteus [24],>1000 µg/mL
same,IC50,Mycobacterium avium,600 µg/mL
